Results taken from ChEMBL document CHEMBL1926509, “Discovery of pyrazolo[1,5-a]pyridines as p110α-selective PI3 kinase inhibitors” (Bioorg Med Chem, 2012).

How the values were obtained:
[1] = Cytotoxicity against human NZOV9 cells expressing p110alpha Y1021C mutant assessed as inhibition of [3H]thymidine incorporation after 5 days; type: functional, cell-based
In short: (§1)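 Early-passage lab-derived lines in α-MEM with insulin, transferrin, selenite and 5% FBS. Seeded at 1000 cells/well; drug added in 10-fold steps up to 20 µM. Incubated five days under 5% O₂/5% CO₂/90% N₂, with ³H-thymidine (0.04 µCi/well) over the last 6 h. Duplicates per dose; least-squares exponential fit; IC50 is the concentration giving 50% less incorporation.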

[2] = target: T1, Phosphatidylinositol 4,5-bisphosphate 3-kinase catalytic subunit delta isoform (Homo sapiens, UniProt O00329); assay: Inhibition of recombinant PI3K p110delta using L-alpha-phosphatidylinositol as substrate and [gamma33P]ATP after 60 mins by thin layer chromatographic technique
T1 sequence (O00329 whole entry): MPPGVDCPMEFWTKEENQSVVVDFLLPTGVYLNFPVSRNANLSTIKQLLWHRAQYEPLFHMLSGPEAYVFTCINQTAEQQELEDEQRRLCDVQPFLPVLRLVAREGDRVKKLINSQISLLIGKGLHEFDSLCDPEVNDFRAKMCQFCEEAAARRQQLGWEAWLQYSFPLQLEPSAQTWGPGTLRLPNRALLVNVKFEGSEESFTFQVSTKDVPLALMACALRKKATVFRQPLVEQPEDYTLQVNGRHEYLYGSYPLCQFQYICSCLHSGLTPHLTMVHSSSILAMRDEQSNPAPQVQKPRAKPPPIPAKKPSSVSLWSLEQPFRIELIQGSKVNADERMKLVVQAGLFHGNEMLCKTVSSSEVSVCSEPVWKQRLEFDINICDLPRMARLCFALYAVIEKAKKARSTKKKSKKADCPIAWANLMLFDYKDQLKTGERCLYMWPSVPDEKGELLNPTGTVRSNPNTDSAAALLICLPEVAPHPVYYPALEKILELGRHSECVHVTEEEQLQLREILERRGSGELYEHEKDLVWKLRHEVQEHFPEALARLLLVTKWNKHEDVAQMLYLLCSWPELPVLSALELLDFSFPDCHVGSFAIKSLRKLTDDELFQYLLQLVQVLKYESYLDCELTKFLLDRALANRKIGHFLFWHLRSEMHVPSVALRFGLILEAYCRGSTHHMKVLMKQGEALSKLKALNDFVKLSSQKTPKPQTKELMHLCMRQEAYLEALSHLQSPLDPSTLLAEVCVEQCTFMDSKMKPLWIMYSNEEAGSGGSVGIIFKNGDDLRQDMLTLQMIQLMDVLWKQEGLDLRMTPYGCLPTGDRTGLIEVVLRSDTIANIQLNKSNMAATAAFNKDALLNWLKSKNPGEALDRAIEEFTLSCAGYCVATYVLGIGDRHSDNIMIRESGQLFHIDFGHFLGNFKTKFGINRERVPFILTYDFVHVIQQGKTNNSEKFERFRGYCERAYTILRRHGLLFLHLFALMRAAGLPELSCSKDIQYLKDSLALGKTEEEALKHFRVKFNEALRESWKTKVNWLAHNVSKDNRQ
In short: (§2)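 In-house recombinant class Ia PI3K isoform (0.1 µg) with L-α-phosphatidylinositol substrate in lipid kinase buffer (Tris–HCl pH 7.4, NaCl, EDTA), 1% DMSO final. Started with ATP mix (5 mM MgCl₂, 100 µM ATP plus [γ-³³P]ATP), 1 h at room temperature, stopped with 1 M HCl. Lipids extracted in two steps, separated by TLC, read by phosphorimager. Nine inhibitor concentrations; IC50 averaged over two experiments.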

[3] = target: Phosphatidylinositol 4,5-bisphosphate 3-kinase catalytic subunit alpha isoform (Homo sapiens, UniProt P42336); assay: Inhibition of recombinant PI3K p110alpha using L-alpha-phosphatidylinositol as substrate and [gamma33P]ATP after 60 mins by thin layer chromatographic technique; in short: as §2
[4] = Cytotoxicity against human NZB5 cells expressing wild type p110alpha assessed as inhibition of [3H]thymidine incorporation after 5 days; type: functional, cell-based; in short: as §1
[5] = target: Phosphatidylinositol 4,5-bisphosphate 3-kinase catalytic subunit beta isoform (Homo sapiens, UniProt P42338); assay: Inhibition of recombinant PI3K p110beta using L-alpha-phosphatidylinositol as substrate and [gamma33P]ATP after 60 mins by thin layer chromatographic technique; in short: as §2
[6] = Selectivity ratio of IC50 for PI3K p110beta to IC50 for PI3K p110alpha
[7] = Selectivity ratio of IC50 for PI3K p110delta to IC50 for PI3K p110alpha

Sequence of Phosphatidylinositol 4,5-bisphosphate 3-kinase catalytic subunit beta isoform (P42338 whole entry, canonical isoform): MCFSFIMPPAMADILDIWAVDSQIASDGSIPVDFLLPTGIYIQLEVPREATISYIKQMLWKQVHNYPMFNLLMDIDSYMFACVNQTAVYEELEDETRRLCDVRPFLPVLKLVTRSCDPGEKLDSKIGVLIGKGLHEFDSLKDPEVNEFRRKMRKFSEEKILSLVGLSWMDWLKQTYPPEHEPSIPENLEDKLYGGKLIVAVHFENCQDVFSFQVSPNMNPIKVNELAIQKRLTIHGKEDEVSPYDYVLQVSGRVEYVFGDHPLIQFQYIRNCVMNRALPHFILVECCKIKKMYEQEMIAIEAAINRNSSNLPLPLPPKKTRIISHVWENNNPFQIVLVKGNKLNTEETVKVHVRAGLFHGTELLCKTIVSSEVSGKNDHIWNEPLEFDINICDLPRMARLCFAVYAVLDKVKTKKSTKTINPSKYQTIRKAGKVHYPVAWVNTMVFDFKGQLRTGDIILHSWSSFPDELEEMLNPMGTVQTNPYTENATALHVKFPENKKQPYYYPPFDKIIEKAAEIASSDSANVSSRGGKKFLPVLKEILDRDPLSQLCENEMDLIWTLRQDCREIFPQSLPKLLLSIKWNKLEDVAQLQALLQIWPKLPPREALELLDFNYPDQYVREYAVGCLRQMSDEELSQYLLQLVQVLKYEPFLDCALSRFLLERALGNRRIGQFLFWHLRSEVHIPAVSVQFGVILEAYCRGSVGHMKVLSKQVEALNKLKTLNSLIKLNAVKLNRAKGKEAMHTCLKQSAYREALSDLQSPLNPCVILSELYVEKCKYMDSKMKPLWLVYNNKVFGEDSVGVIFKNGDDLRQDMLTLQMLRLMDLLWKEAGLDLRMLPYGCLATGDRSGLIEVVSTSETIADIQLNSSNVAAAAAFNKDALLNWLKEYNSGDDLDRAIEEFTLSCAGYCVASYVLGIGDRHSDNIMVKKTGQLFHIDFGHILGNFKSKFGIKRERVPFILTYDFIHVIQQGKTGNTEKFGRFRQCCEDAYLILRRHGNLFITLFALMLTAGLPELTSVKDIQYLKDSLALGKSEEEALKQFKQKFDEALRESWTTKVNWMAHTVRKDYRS
Sequence of Phosphatidylinositol 4,5-bisphosphate 3-kinase catalytic subunit alpha isoform (P42336 whole entry, canonical isoform): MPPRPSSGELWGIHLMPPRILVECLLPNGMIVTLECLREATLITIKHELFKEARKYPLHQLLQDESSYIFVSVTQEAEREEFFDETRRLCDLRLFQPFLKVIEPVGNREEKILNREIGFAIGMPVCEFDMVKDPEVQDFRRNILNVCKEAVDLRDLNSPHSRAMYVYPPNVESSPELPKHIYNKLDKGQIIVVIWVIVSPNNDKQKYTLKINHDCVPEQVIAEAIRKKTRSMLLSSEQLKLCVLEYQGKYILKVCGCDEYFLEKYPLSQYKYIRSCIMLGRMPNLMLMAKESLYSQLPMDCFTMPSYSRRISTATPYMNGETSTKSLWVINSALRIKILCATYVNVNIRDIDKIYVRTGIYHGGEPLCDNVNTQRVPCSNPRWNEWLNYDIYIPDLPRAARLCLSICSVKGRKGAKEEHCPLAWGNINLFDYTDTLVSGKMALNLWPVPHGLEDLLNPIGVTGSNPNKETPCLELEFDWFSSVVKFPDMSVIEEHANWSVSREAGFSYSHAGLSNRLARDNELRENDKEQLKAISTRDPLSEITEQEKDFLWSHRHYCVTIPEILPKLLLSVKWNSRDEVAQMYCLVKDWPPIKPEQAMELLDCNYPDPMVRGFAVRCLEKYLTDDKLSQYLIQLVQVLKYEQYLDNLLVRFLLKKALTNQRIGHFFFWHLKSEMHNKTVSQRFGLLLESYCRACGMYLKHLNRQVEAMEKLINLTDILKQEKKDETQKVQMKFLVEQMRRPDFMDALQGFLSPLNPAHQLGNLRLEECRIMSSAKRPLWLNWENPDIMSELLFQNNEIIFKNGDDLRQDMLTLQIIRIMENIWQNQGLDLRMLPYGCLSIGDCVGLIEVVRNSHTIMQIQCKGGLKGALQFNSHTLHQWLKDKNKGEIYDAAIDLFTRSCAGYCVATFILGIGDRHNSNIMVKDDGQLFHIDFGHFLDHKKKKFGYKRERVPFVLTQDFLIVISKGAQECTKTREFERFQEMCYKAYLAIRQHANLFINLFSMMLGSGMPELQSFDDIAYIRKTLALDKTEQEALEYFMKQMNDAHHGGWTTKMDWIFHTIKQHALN

SMILES | IC50 [2] [nM] | IC50 [3] [nM] | IC50 [5] [nM] | Ratio IC50 [6] | Ratio IC50 [7] | IC50 [1] [nM] | IC50 [4] [nM]
Cc1ccc2c(/C=N/N(C)S(=O)(=O)c3cc([N+](=O)[O-])ccc3C)cnn2c1 | > 1000 | > 1000 | > 1000 | – | – | 8000 | 10000
Cc1ccc([N+](=O)[O-])cc1S(=O)(=O)N(C)/N=C/c1cnn2cccc(C)c12 | > 1000 | > 1000 | > 1000 | – | – | > 20000 | 18000
Cc1ccc([N+](=O)[O-])cc1S(=O)(=O)N(C)/N=C/c1cnn2ccc(I)cc12 | 170 | 16 | 370 | – | – | 50 | 40
Cc1ccc([N+](=O)[O-])cc1S(=O)(=O)N(C)/N=C/c1cnn2ccc(Br)cc12 | 150 | 3.8 | 230 | – | – | 50 | 310
Cc1ccc([N+](=O)[O-])cc1S(=O)(=O)N(C)/N=C/c1cnn2ccccc12 | 3400 | 960 | > 10000 | 60 | 40 | 660 | 470
C=Cc1ccn2ncc(/C=N/N(C)S(=O)(=O)c3cc([N+](=O)[O-])ccc3C)c2c1 | > 1000 | 130 | > 1000 | – | – | 580 | 990
COc1ccn2ncc(/C=N/N(C)S(=O)(=O)c3cc([N+](=O)[O-])ccc3C)c2c1 | > 1000 | 190 | > 1000 | – | – | 520 | 940
Cc1ccc([N+](=O)[O-])cc1S(=O)(=O)N(C)/N=C/c1cnn2ccc(C(F)(F)F)cc12 | > 1000 | 150 | > 1000 | – | – | 90 | 70
Cc1ccc([N+](=O)[O-])cc1S(=O)(=O)N(C)/N=C/c1cnn2ccc(-c3ccccc3)cc12 | > 1000 | > 1000 | > 1000 | – | – | 10000 | 10000
CNC(=O)c1ccn2ncc(/C=N/N(C)S(=O)(=O)c3cc([N+](=O)[O-])ccc3C)c2c1 | > 1000 | > 1000 | > 1000 | – | – | 10000 | 10000
Cc1ccc([N+](=O)[O-])cc1S(=O)(=O)N(C)/N=C/c1cnn2ccc(C3CC3)cc12 | > 1000 | 1100 | > 1000 | – | – | 670 | 740
Cc1ccc([N+](=O)[O-])cc1S(=O)(=O)N(C)/N=C/c1cnn2cc(Br)ccc12 | > 1000 | > 1000 | > 1000 | – | – | 4500 | > 20000
Cc1ccc([N+](=O)[O-])cc1S(=O)(=O)N(C)/N=C/c1cnn2cc(F)c(C#N)cc12 | 2500 | 45 | 1800 | – | – | – | –
Cc1ccc([N+](=O)[O-])cc1S(=O)(=O)N(C)/N=C/c1cnn2ccc(C(N)=O)cc12 | > 1000 | 530 | > 1000 | – | – | 10000 | 600
CC(=O)Oc1ccn2ncc(/C=N/N(C)S(=O)(=O)c3cc([N+](=O)[O-])ccc3C)c2c1 | > 1000 | 910 | > 1000 | – | – | 8900 | 8200
Cc1ccc([N+](=O)[O-])cc1S(=O)(=O)N(C)/N=C/c1cnn2c(C)cccc12 | > 1000 | 1600 | > 1000 | – | – | 1200 | 6000
Cc1ccc([N+](=O)[O-])cc1S(=O)(=O)N(C)/N=C/c1cnn2cccc(Br)c12 | > 1000 | > 1000 | > 1000 | – | – | 6500 | > 20000
Cc1ccc([N+](=O)[O-])cc1S(=O)(=O)N(C)/N=C/c1cnn2ccc(C(=O)N(C)C)cc12 | > 1000 | > 1000 | > 1000 | – | – | 10000 | 10000

The next lines start with results.

IC50 [2] [nM] | IC50 [3] [nM] | IC50 [5] [nM] | Ratio IC50 [6] | Ratio IC50 [7] | SMILES | IC50 [1] [nM] | IC50 [4] [nM]
> 1000 | > 1000 | > 1000 | – | – | CCc1ccn2ncc(/C=N/N(C)S(=O)(=O)c3cc([N+](=O)[O-])ccc3C)c2c1 | 560 | 410
440 | 10 | > 1000 | – | – | CC/C(=N\NS(=O)(=O)c1cc([N+](=O)[O-])ccc1C)c1cnn2ccc(C#N)cc12 | 360 | 88
41 | 2.4 | 30 | – | – | C#Cc1ccn2ncc(/C=N/N(C)S(=O)(=O)c3cc([N+](=O)[O-])ccc3C)c2c1 | 110 | 160
510 | 80 | 600 | – | – | C/C(=N\N(C)S(=O)(=O)c1cc([N+](=O)[O-])ccc1C)c1cnn2ccc(C#N)cc12 | 7500 | 4400
> 1000 | 390 | > 1000 | – | – | CC/C(=N\N(C)S(=O)(=O)c1cc([N+](=O)[O-])ccc1C)c1cnn2ccc(C#N)cc12 | 3700 | 410
310 | 39 | > 1000 | – | – | CCC/C(=N\NS(=O)(=O)c1cc([N+](=O)[O-])ccc1C)c1cnn2ccc(C#N)cc12 | 640 | 370
690 | 360 | > 1000 | – | – | COC(=O)c1ccn2ncc(/C=N/N(C)S(=O)(=O)c3cc([N+](=O)[O-])ccc3C)c2c1 | 1500 | 1800
> 1000 | 1200 | > 1000 | – | – | C/C(=N\N(C)S(=O)(=O)c1cc([N+](=O)[O-])ccc1C)c1cnn2ccc(Br)cc12 | > 20000 | > 20000
220 | 30 | 480 | – | – | C/C(=N\NS(=O)(=O)c1cc([N+](=O)[O-])ccc1C)c1cnn2ccc(Br)cc12 | 350 | 420
> 1000 | 610 | > 1000 | – | – | CCC/C(=N\N(C)S(=O)(=O)c1cc([N+](=O)[O-])ccc1C)c1cnn2ccc(C#N)cc12 | 2300 | 680
700 | 110 | > 1000 | – | – | Cc1ccn2ncc(/C=N/N(C)S(=O)(=O)c3cc([N+](=O)[O-])ccc3C)c2c1 | 70 | 50
580 | 13 | 620 | – | – | Cc1ccc([N+](=O)[O-])cc1S(=O)(=O)N/N=C/c1cnn2ccc(C#N)cc12 | 4900 | 2600
> 1000 | 340 | > 1000 | – | – | Cc1ccc([N+](=O)[O-])cc1S(=O)(=O)N(C)/N=C/c1cnn2ccc(O)cc12 | > 20000 | > 20000
90 | 2.9 | 390 | – | – | Cc1ccc([N+](=O)[O-])cc1S(=O)(=O)N(C)/N=C/c1cnn2ccc(Cl)cc12 | 550 | –
900 | 7 | 410 | – | – | C/C(=N\NS(=O)(=O)c1cc([N+](=O)[O-])ccc1C)c1cnn2ccc(C#N)cc12 | 2100 | 1100
